RGS4 act: potentiators or activators of RGS4. HEK293 M3R/inducible RGS4, carbachol calcium flux Fluo4; stronger effect = lower value. AID 463111. actives 0.92% (n = 310,000). B-score at 10 µM;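 active = B-score of the integrated calcium signal more than 4 SD below the library mean, with starting fluorescence not abnormally high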;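 also: negative B-score means reduced calcium response which marks RGS4 activation or potentiation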
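Material: Inducible-RGS4 HEK293 cells carrying M3 receptor; also added: carbachol at ECmax as muscarinic agonist stimulus; incubation: compound preincubation 20 min at room temperature before agonist; signal: Fluo4-AM (2 µM) calcium-flux fluorescence, kinetic read; measure: integrated calcium ratio converted to B score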
RGS4 block: human RGS4 inhibition; P49798; HEK293 M3R/RGS4 inducible, Fluo-4 calcium flux; stronger effect = higher value; triggered by carbachol at its EC20; B-score at 10 µM; actives 0.45% (n = 310,000); AID 463165;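 active = B-score, a plate-corrected calcium signal, over three deviations above library mean, with baseline fluorescence within five deviations of library mean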;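 also: RGS4 expression induced by doxycycline in cells with stable M3 receptor; B-score is computed from the integrated fluorescence ratio over baseline after carbachol; higher B-score means a larger calcium signal and so more RGS4 inhibition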
Target sequence (P49798 whole entry, looked up): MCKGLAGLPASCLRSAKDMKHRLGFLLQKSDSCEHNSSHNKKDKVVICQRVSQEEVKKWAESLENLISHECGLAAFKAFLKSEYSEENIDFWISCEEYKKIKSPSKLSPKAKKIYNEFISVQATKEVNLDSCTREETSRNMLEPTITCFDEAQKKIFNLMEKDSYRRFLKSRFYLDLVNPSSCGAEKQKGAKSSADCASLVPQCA
MrgX1 antagonist: human MrgX1 receptor antagonism, primary screen. Q96LB2. MRGX1-HEK293 calcium flux, Fluo-4, BAM8-22 antagonism; stronger effect = lower value. B-score at 10 µM. actives 1.3% (n = 310,000). AID 588676;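 active = calcium-response B-score plate-corrected more than 3 library SD below zero, starting fluorescence within 5 deviations, no agonist response on first addition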;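 also: peak minus trough fluorescence over baseline after final BAM8-22 challenge near maximal dose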
Target sequence (Q96LB2 whole entry, looked up): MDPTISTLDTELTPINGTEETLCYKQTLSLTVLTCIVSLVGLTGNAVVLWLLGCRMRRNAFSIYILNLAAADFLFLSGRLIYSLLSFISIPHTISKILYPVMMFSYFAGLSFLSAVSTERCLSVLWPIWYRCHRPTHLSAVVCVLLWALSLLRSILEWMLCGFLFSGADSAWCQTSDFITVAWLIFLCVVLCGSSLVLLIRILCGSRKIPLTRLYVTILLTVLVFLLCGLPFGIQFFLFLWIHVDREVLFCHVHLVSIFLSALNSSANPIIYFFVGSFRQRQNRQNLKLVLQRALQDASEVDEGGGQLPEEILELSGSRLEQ
MrgX1 allo act: human MrgX1 positive allosteric modulation, primary screen; Q96LB2; MrgX1-HEK293, Fluo-4 calcium flux, FDSS; stronger effect = higher value; B-score at 10 µM; actives 0.63% (n = 310,000); AID 588675;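 active = plate-corrected calcium response at least 3 library SD above typical, normal starting fluorescence, not activating the receptor alone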;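 also: compound read alongside a low EC10 to EC30 dose of BAM8-22 agonist; peak minus trough fluorescence over baseline measured at the second addition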
MrgX1 agonist: activates human MrgX1 receptor signaling; Q96LB2; MrgX1-HEK293 cells, Fluo-4 calcium fluorescence, agonist mode; stronger effect = higher value; B-score at 10 µM; actives 0.44% (n = 310,000);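 active = calcium response B-score plate-corrected fluorescence ratio at least 3 library SD, with starting fluorescence B-score inside 5 SD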
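System – MrgX1-expressing HEK293 cells · Incubation – cells plated overnight, dye loaded 0.5 h 37 °C, 0.5 h room temperature · Technique – kinetic Fluo-4 NW fluorescence of intracellular calcium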
RGS4 inh valid: RGS4 inhibitor validation; HEK293 M3R/RGS4, carbachol calcium Fluo-4 fluorescence; carbachol added at its EC20; 0 = buffer wells, 100 = carbachol control; shares compounds with RGS4 block; AID 492999; calcium response, % at 10 µM; actives 65% (n = 1,700);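 active = duplicate-averaged calcium response above the buffer-only control mean plus 5 SD of those controls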;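 also: integrated fluorescence ratio F max minus min over baseline F0; higher response in RGS4-induced cells means RGS4 inhibition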
RGS4 uninduced: non-induced cell nonspecific activity of RGS4 inhibitors | HEK293 M3R non-induced, carbachol calcium Fluo-4; submaximal (EC20) carbachol stimulus; buffer wells 0%, carbachol control wells 100% | actives 20% (n = 1,900) | shares compounds with RGS4 block | activity (percent), % at 10 µM; call rule not given here;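 also: RGS4 induction absent so cells express M3R without RGS4; higher means more calcium signal and flags a non-specific hit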
RGS4 inh ctr2: second RGS4 inhibitor counter-screen in uninduced cells lacking carbachol | actives 22% (n = 1,900) | shares compounds with RGS4 block | HEK293 M3R/RGS4 non-induced, Fluo-4 calcium, no carbachol; normalised: buffer wells 0%, carbachol wells 100% | calcium response (agonist-mode artifact), % at 10 µM;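 active = duplicate-averaged calcium rise in uninduced cells above buffer wells' mean plus 5 SD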
MrgX1 ag confirm: confirmation of human MrgX1 receptor agonists; actives 78% (n = 600); activation, % at 10 µM; MrgX1-HEK293, Fluo-4 calcium fluorescence, FDSS; shares compounds with MrgX1 agonist;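 active = calcium signal rise, corrected for plate position, at least 3 library SD high, with starting brightness within 5 such deviations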; also: reference of the scale not given here
HEK293 Ca flux: MrgX1 antagonist counter-screen hit in parental HEK293 cells; shares compounds with MrgX1 antagonist; Fluo-4 calcium fluorescence, FDSS; fluorescence ratio F(max-min)/F0 at 10 µM; actives 2% (n = 4,000);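 active = duplicate-averaged calcium fluorescence ratio at least three times the standard deviation of buffer wells, a nonspecific response in parental cells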
HEK293 Ca counter: counter-screen for MrgX1 allosteric activators: effect in parental HEK293 cells; actives 0.4% (n = 4,000); shares compounds with MrgX1 antagonist; fluorescence ratio F(max-min)/F0 at 10 µM; parental HEK293 calcium flux, Fluo-4 fluorescence ratio; stronger effect = higher value;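 active = calcium fluorescence ratio, averaged over duplicates, at least 3 SD of the buffer-well ratio, meaning a nonspecific response in receptor-free cells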;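 also: untransfected parental HEK293 lacking MrgX1 used as counterscreen for MrgX1 allosteric activators; fluorescence change taken during the second addition on a kinetic imager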
HEK293 Ca cntr2: MrgX1 activator counter-screen hit in parental HEK293 cells. AID 624115. Fluo-4 calcium fluorescence (FDSS); stronger effect = higher value. fluorescence ratio F(max-min)/F0 at 10 µM. actives 8.7% (n = 4,000). shares compounds with MrgX1 antagonist;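 active = calcium fluorescence ratio at least three times the spread of buffer wells, meaning a non-specific response in parental cells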
* marks the source's active call; other numbers are inactive results; i = inactive; . = not tested or not shown. An excerpt weighted towards active compounds, which were near 3.5% of everything screened.

SMILES	RGS4 act	RGS4 block	MrgX1 antagonist	MrgX1 allo act	MrgX1 agonist	RGS4 inh valid	RGS4 uninduced	RGS4 inh ctr2	others
CCCc1nc2ccc([N+](=O)[O-])cc2[nH]1	i	i	i	i	i	.	.	.
O=C(/C=C/c1cccc(F)c1)Nc1ccc(S(=O)(=O)Nc2ncccn2)cc1	i	5.1*	i	i	i	7.0%*	i	i
CC(C)(C)c1nc2ccc(NS(=O)(=O)c3ccc(F)c(F)c3F)cc2[nH]1	i	i	i	i	i	.	.	.
O=C(C1=C(O)C(=O)N(Cc2ccco2)C1c1ccccc1F)c1cccs1 (stereo unspecified)	i	i	i	i	i	.	.	.
O=C(CN1C(=O)S/C(=C\C=C\c2ccccc2)C1=O)Nc1ccccc1C(=O)O	i	i	i	i	i	.	.	.
CN(C1CCCCC1)S(=O)(=O)c1cccc2nsnc12	i	i	i	i	i	.	.	.
COc1ccc(CS(=O)(=O)/C(Cl)=C(/Cl)C(=O)Nc2ccc(OC)nc2)cc1	i	13*	i	i	47*	57%*	32%*	12%*	MrgX1 ag confirm=191%*;HEK293 Ca flux=i;HEK293 Ca counter=i;HEK293 Ca cntr2=i
CCOC(=O)[C@H]1[C@H]2COc3cc(OC)ccc3[C@@H]2N2C(=O)N(c3cccc(Cl)c3)C(=O)[C@@]12C	i	i	i	i	i	i	i	i
NS(=O)(=O)c1ccc(CCNC(=O)NC23CC4CC(CC(C4)C2)C3)cc1	i	i	i	i	i	.	.	.
C=CC(C)(C)c1c(O)c(CC=C(C)C)c(O)c2c(=O)c3ccc(O)c(O)c3oc12	i	6*	i	i	i	9.5%*	i	i
CN(C1CCCC1)C1CCN(C(=S)Nc2cc(F)cc(F)c2)CC1	i	i	i	i	i	.	.	.
CCN(CC)S(=O)(=O)c1ccc(C)c(NC(=S)NC2CCCCC2)c1	i	i	i	i	i	.	.	.
CCOc1ccc(NCc2cccn2-c2nnc(N3CCC(C(=O)NCCCN4CCCCC4C)CC3)s2)cc1 (stereo unspecified)	i	i	i	i	i	.	.	.
CCOCCCNC(=S)N(CCCN(C)C)Cc1cc2cc3c(cc2[nH]c1=O)OCCO3	i	i	i	i	i	.	.	.
O=c1[nH]c(NNC(=S)NCc2ccccc2)nc2c1C1(CCCCC1)Cc1ccccc1-2	i	13*	i	i	i	30%*	i	i
O=C(CC1C(=O)NCCN1C(=O)Nc1ccc(F)cc1)Nc1cc(Cl)ccc1Cl (stereo unspecified)	i	i	i	i	i	.	i	10%*
Cc1cc(C2(c3ccc(O)c(C)c3)C(=O)N(C)c3ccc(Br)cc32)ccc1O	i	13*	i	i	i	28%*	i	i
CCN(CC)S(=O)(=O)c1ccc2[nH]c(=O)cc(C(=O)NCC3CCCO3)c2c1 (stereo unspecified)	i	i	i	i	i	.	.	.
Cc1cccc2sc(NNC(=O)c3ccc(S(=O)(=O)N4CCc5ccccc5C4)cc3)nc12	i	i	i	i	i	.	i	i
NC(=O)C1(N2CCCCC2)CCN(S(=O)(=O)c2cc(Cl)sc2Cl)CC1	i	i	i	i	i	.	.	.
O=C(CN1CCN(c2ccc(O)cc2)CC1)NC(c1ccccc1)c1ccccc1	i	13*	i	i	i	i	i	i
COc1ccc(C(C[N+](=O)[O-])c2c(C)[nH]c3ccccc23)cc1OC (stereo unspecified)	i	i	i	i	i	.	.	.
COc1ccccc1-c1ccc(/C=C2/C=C(C)OC2=O)o1	i	i	i	i	i	.	.	.
CC(C)(C)n1nnnc1C(c1ccccc1F)N(Cc1ccco1)CC1CCCO1 (stereo unspecified)	i	i	i	i	i	.	.	.
O=C(CCN1CCc2ccccc2CC1)c1ccc2c(c1)OCCO2	i	13*	i	i	38*	20%*	i	26%*	MrgX1 ag confirm=136%*;HEK293 Ca flux=i;HEK293 Ca counter=i;HEK293 Ca cntr2=i
SMILES	RGS4 act	RGS4 block	MrgX1 antagonist	MrgX1 allo act	MrgX1 agonist	RGS4 inh valid	RGS4 uninduced	RGS4 inh ctr2	others
COc1ccc(CCN=C(N)NS(=O)(=O)c2ccc(C)c(C)c2)cc1OC	i	i	i	i	i	.	.	.
COC(=O)C(C(=O)OC)C(C[N+](=O)[O-])c1ccc(OC)c(OC)c1 (stereo unspecified)	i	i	i	i	i	.	.	.
Cc1ccc(/C=C2\C(=N)N3N=C(CC(=O)N4CCCCC4)SC3=NC2=O)cc1	i	i	i	i	i	.	.	.
CC1=NN(c2ccc(Cl)cc2)C(=O)/C1=C\c1cccn1-c1ccc(S(N)(=O)=O)cc1	i	4.9*	i	i	i	43%*	42%*	i
COc1ccc(-c2csc(Nc3cc(C)ccn3)n2)cc1C	i	9.8*	i	i	i	34%*	39%*	i
CCCn1c(C(C)Nc2nc(-c3ccc(Cl)c([N+](=O)[O-])c3)cs2)nc2ccccc21 (stereo unspecified)	i	8*	i	i	i	16%*	i	i
S=c1[nH]nc(-c2cc(-c3ccsc3)n[nH]2)n1-c1cccc2ccccc12	i	6.1*	i	i	i	11%*	i	i
CC(=O)Nc1cccc(C(=O)/C=C/c2ccc(F)cc2)c1	i	i	i	i	i	i	i	10%*

Screening results deposited in PubChem by Johns Hopkins Ion Channel Center.
